Source: ChEMBL document CHEMBL5058577, “EUbOPEN Chemogenomics Library 2 (Multiplex)” (2022)

System: U2OS
Test: Multiplex assay against U2OS
Format: toxicity, cell-based
Conditions: human
In short: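 Cells were classed with CellPathfinder machine-learning gating, first as Hoechst high-intensity objects or normal cells, then (normal cells) as healthy, pyknosed or fragmented nuclei, and finally (pyknosed cells) as mitotic or apoptotic. Staining of live cells at seeding used Hoechst33342, BioTracker Green Microtubule Cytoskeleton Dye, MitoTracker Red and Annexin V Alexa Fluor 680, with imaging on a CQ1 microscope at 37°C and 5% CO2 after compound addition. Tubulin, mitochondrial-mass and membrane-permeability phenotypes are per cents of healthy-nucleus cells.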

[1] = 12 h, 1 µM, compound concentration 1 uM, replicate 1
[2] = 12 h, 1 µM, compound concentration 1 uM, replicate 2
[3] = 12 h, 10 µM, compound concentration 10 uM, replicate 1
[4] = 12 h, 10 µM, compound concentration 10 uM, replicate 2
[5] = 24 h, 1 µM, compound concentration 1 uM, replicate 1
[6] = 24 h, 1 µM, compound concentration 1 uM, replicate 2
[7] = 24 h, 10 µM, compound concentration 10 uM, replicate 1
[8] = 24 h, 10 µM, compound concentration 10 uM, replicate 2
[9] = 48 h, 1 µM, compound concentration 1 uM, replicate 1
[10] = 48 h, 1 µM, compound concentration 1 uM, replicate 2
[11] = 48 h, 10 µM, compound concentration 10 uM, replicate 1
[12] = 48 h, 10 µM, compound concentration 10 uM, replicate 2

In the case of `Cc1sc2c(c1C)C(c1ccc(Cl)cc1)=N[C@H](CC(=O)OC(C)(C)C)c1nnc(C)n1-2`, the “Population Apoptotic (%)” value [1] is reported as 81%, the “Population Fragmented Nuclei (%)” value [1] is reported as 28% and the “Population Healthy Nuclei (%)” value [1] is reported as 63%. The “Population Hoechst High Intensity Objects (%)” value [1] was 2%, the “Population Membrane Permeable-Phenotype (%)” value [1] was 7% and the “Population Mitochondria Different-Phenotype (%)” value [1] was 4%. The “Population Mitotic Cells (%)” value [1] was 18%, the “Population Normal (%)” value [1] was 97% and the “Population Pyknosed Nuclei (%)” value [1] was 8%. For the same compound, the “Population Tubulin-Different-Phenotype (%)” value [1] was 4%, the “Total Cell Count” value [1] was 256 and the “Population Apoptotic (%)” value [2] was 71%. For the same compound, the “Population Fragmented Nuclei (%)” value [2] was 16%, the “Population Healthy Nuclei (%)” value [2] was 77% and the “Population Hoechst High Intensity Objects (%)” value [2] was 4%. The “Population Mitochondria Different-Phenotype (%)” value [2] was 2%, the “Population Mitotic Cells (%)” value [2] was 28% and the “Population Normal (%)” value [2] was 95%. For the same compound, the “Population Pyknosed Nuclei (%)” value [2] was 6%, the “Total Cell Count” value [2] was 120 and the “Population Apoptotic (%)” value [3] was 51%. The “Population Fragmented Nuclei (%)” value [3] was 32%, the “Population Healthy Nuclei (%)” value [3] was 56% and the “Population Hoechst High Intensity Objects (%)” value [3] was 2%. The “Population Membrane Permeable-Phenotype (%)” value [3] was 42%, the “Population Mitochondria Different-Phenotype (%)” value [3] was 35% and the “Population Mitotic Cells (%)” value [3] was 48%. The “Population Normal (%)” value [3] was 97%, the “Population Pyknosed Nuclei (%)” value [3] was 11% and the “Population Tubulin-Different-Phenotype (%)” value [3] was 39%. The “Total Cell Count” value [3] was 240, the “Population Apoptotic (%)” value [4] was 90% and the “Population Fragmented Nuclei (%)” value [4] was 22%. The “Population Healthy Nuclei (%)” value [4] was 68%, the “Population Hoechst High Intensity Objects (%)” value [4] was 0% and the “Population Membrane Permeable-Phenotype (%)” value [4] was 13%. For the same compound, the “Population Mitochondria Different-Phenotype (%)” value [4] was 24%, the “Population Mitotic Cells (%)” value [4] was 10% and the “Population Normal (%)” value [4] was 100%. For the same compound, the “Population Pyknosed Nuclei (%)” value [4] was 8%, the “Population Tubulin-Different-Phenotype (%)” value [4] was 11% and the “Total Cell Count” value [4] was 118. For the same compound, the “Population Apoptotic (%)” value [5] was 77%, the “Population Fragmented Nuclei (%)” value [5] was 22% and the “Population Healthy Nuclei (%)” value [5] was 69%. The “Population Hoechst High Intensity Objects (%)” value [5] was 0%, the “Population Membrane Permeable-Phenotype (%)” value [5] was 5% and the “Population Mitochondria Different-Phenotype (%)” value [5] was 1%. For the same compound, the “Population Mitotic Cells (%)” value [5] was 22%, the “Population Normal (%)” value [5] was 99% and the “Population Pyknosed Nuclei (%)” value [5] was 7%. For the same compound, the “Population Tubulin-Different-Phenotype (%)” value [5] was 1%, the “Total Cell Count” value [5] was 280 and the “Population Apoptotic (%)” value [6] was 75%. For the same compound, the “Population Fragmented Nuclei (%)” value [6] was 20%, the “Population Healthy Nuclei (%)” value [6] was 70% and the “Population Hoechst High Intensity Objects (%)” value [6] was 3%. For the same compound, the “Population Mitochondria Different-Phenotype (%)” value [6] was 2%, the “Population Mitotic Cells (%)” value [6] was 25% and the “Population Normal (%)” value [6] was 96%. For the same compound, the “Population Pyknosed Nuclei (%)” value [6] was 8%, the “Population Tubulin-Different-Phenotype (%)” value [6] was 2% and the “Total Cell Count” value [6] was 149. For the same compound, the “Population Apoptotic (%)” value [7] was 83%, the “Population Fragmented Nuclei (%)” value [7] was 29% and the “Population Healthy Nuclei (%)” value [7] was 57%. The “Population Hoechst High Intensity Objects (%)” value [7] was 2%, the “Population Membrane Permeable-Phenotype (%)” value [7] was 17% and the “Population Mitochondria Different-Phenotype (%)” value [7] was 17%. For the same compound, the “Population Mitotic Cells (%)” value [7] was 16%, the “Population Normal (%)” value [7] was 97% and the “Population Pyknosed Nuclei (%)” value [7] was 13%. The “Population Tubulin-Different-Phenotype (%)” value [7] was 8%, the “Total Cell Count” value [7] was 280 and the “Population Apoptotic (%)” value [8] was 76%. The “Population Fragmented Nuclei (%)” value [8] was 24%, the “Population Healthy Nuclei (%)” value [8] was 65% and the “Population Hoechst High Intensity Objects (%)” value [8] was 0%. For the same compound, the “Population Membrane Permeable-Phenotype (%)” value [8] was 7%, the “Population Mitochondria Different-Phenotype (%)” value [8] was 25% and the “Population Mitotic Cells (%)” value [8] was 23%. The “Population Normal (%)” value [8] was 99%, the “Population Pyknosed Nuclei (%)” value [8] was 10% and the “Population Tubulin-Different-Phenotype (%)” value [8] was 3%. The “Total Cell Count” value [8] was 130, the “Population Apoptotic (%)” value [9] was 77% and the “Population Fragmented Nuclei (%)” value [9] was 20%. The “Population Healthy Nuclei (%)” value [9] was 72%, the “Population Hoechst High Intensity Objects (%)” value [9] was 1% and the “Population Membrane Permeable-Phenotype (%)” value [9] was 5%. For the same compound, the “Population Mitochondria Different-Phenotype (%)” value [9] was 2%, the “Population Mitotic Cells (%)” value [9] was 22% and the “Population Normal (%)” value [9] was 98%. For the same compound, the “Population Pyknosed Nuclei (%)” value [9] was 6%, the “Population Tubulin-Different-Phenotype (%)” value [9] was 2% and the “Total Cell Count” value [9] was 415. The “Population Apoptotic (%)” value [10] was 96%, the “Population Fragmented Nuclei (%)” value [10] was 21% and the “Population Healthy Nuclei (%)” value [10] was 64%. The “Population Hoechst High Intensity Objects (%)” value [10] was 3%, the “Population Membrane Permeable-Phenotype (%)” value [10] was 7% and the “Population Mitochondria Different-Phenotype (%)” value [10] was 7%. The “Population Mitotic Cells (%)” value [10] was 3%, the “Population Normal (%)” value [10] was 96% and the “Population Pyknosed Nuclei (%)” value [10] was 14%. For the same compound, the “Population Tubulin-Different-Phenotype (%)” value [10] was 5%, the “Total Cell Count” value [10] was 228 and the “Population Apoptotic (%)” value [11] was 86%. For the same compound, the “Population Fragmented Nuclei (%)” value [11] was 23%, the “Population Healthy Nuclei (%)” value [11] was 57% and the “Population Hoechst High Intensity Objects (%)” value [11] was 2%. For the same compound, the “Population Membrane Permeable-Phenotype (%)” value [11] was 11%, the “Population Mitochondria Different-Phenotype (%)” value [11] was 7% and the “Population Mitotic Cells (%)” value [11] was 13%. For the same compound, the “Population Normal (%)” value [11] was 97%, the “Population Pyknosed Nuclei (%)” value [11] was 18% and the “Population Tubulin-Different-Phenotype (%)” value [11] was 5%. The “Total Cell Count” value [11] was 342, the “Population Apoptotic (%)” value [12] was 89% and the “Population Fragmented Nuclei (%)” value [12] was 20%. For the same compound, the “Population Healthy Nuclei (%)” value [12] was 68%, the “Population Hoechst High Intensity Objects (%)” value [12] was 1% and the “Population Mitochondria Different-Phenotype (%)” value [12] was 8%. For the same compound, the “Population Mitotic Cells (%)” value [12] was 10%, the “Population Normal (%)” value [12] was 98% and the “Population Pyknosed Nuclei (%)” value [12] was 11%. The “Population Tubulin-Different-Phenotype (%)” value [12] was 3% and the “Total Cell Count” value [12] was 174.
